Bioassay records (PubChem BioAssay)
Rows were chosen to be rich in hits. Some 4% of all compounds tested hit in one or more screens of this group.
FAS TE block: FAS thioesterase (human) inhibition; recombinant FAS-TE, OMFH fluorogenic substrate, fluorescence endpoint; 360,000 compounds, 0.67% hits; inhibition, % at 15 µM; P49327; AID 602261;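 active = compounds whose normalised, plate-corrected inhibition of enzyme fluorescence in the single-dose primary screen is 50% or more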
Arr AP2 block: blocks beta-arrestin peptide binding to AP2 adaptin | FITC-arrestin peptide / GST-AP2 beads, flow cytometry; AP2 beta2 appendage carries R879A mutation | 340,000 compounds, 0.31% hits | inhibition, % at 10 µM;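 active = inhibition above a set limit, near 3 SD of compounds lacking own fluorescence, cut at about 54% in these data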
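test system = AP2 appendage R879A on GSH beads | buffer or medium = PBS plus Tween 20 (0.05%) and BSA (0.1%) | incubation = 12 min plus 1 h, RT | detection = bead flow cytometry, FITC channel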
hiPSC survival: increases survival of single human iPS cells; hiPSC single-cell survival, ATPlite luminescence; 100% = ROCK inhibitor wells, 0% = DMSO; survival enhancement, % at 20 µM; 360,000 compounds, 0.044% hits; in the data active = survival enhancement above about 18%;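 also: cells exposed to compounds for 16 hours before the ATP read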
Cardio protect: modulators protecting cardiomyocytes from myocardial damage. protection from H2O2 cell death, % at 20 µM. 360,000 compounds, 0.63% hits. AID 588492. H9c2 cardiomyocytes, H2O2 injury protection, ATPLite, 2 h;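 active = compounds giving at least 50% protection of heart cells from peroxide-induced death in the single-dose screen, raw or plate-pattern-corrected value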
SENP1 FRET inh: SENP1 (human) catalytic domain inhibition | Q9P0U3 | recombinant SENP1 catalytic domain, CyPet-SUMO1-YPet FRET cleavage | 360,000 compounds, 0.21% hits | inhibition, % at 10 µM;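 active = inhibition at least 30% at 10 µM, raw YFP signal under a set limit, fluorescence ratio 0.5 to 1.5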
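material = recombinant human SENP1 catalytic domain, His6-tagged | quantity = 20 pM enzyme | reagent = 25 nM SUMO1 FRET substrate | compound dosing = 10 µM single point, 0.5% DMSO | timing = 50 min enzyme reaction, room temperature, light-protected | detection = FRET, CFP and YFP emission | control set = no-enzyme low, enzyme-DMSO high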
NR3A LBD binder: NR3A (human) ligand-binding domain modulation; NR3A LBD differential scanning fluorimetry, Tm shift; 0% = protein alone, 100% = glycine-bound protein; Tm shift relative to glycine control, % at 25 µM; 340,000 compounds, 2.5% hits;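 active = melting temperature shift of at least 10% of the positive control shift, at one fixed dose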
SENP1 conf: confirmation of human SENP1 SUMO protease inhibitors | shares compounds with SENP1 FRET inh | recombinant SENP1, CyPet-SUMO1-YPet FRET cleavage | 520 compounds, 34% hits | inhibition, % at 10 µM; in the data active = inhibition mostly above about 35%, no sharp cut-off; inactive = mostly below about 32%
SENP1 kin conf: confirmation of human SENP1 SUMO protease inhibitors, kinetic. 520 compounds, 26% hits. AID 651690. shares compounds with SENP1 FRET inh. recombinant SENP1, CyPet-SUMO1-YPet FRET kinetic cleavage. inhibition, % at 10 µM; in the data active = inhibition mostly above about 32%, no sharp cut-off; inactive = mostly below about 29%
Large screens that a line does not name were inactive (follow-up assays come after a bar, where shown).

c1ccc(NC2=Nc3cccc4cccc2c34)cc1	SENP1 FRET inh 74.1 | SENP1 conf 43.2 | SENP1 kin conf inactive
CCOC(=O)/C=C/c1cccc(C)c1O	SENP1 FRET inh 32.3 (no result: FAS TE block, Arr AP2 block, hiPSC survival, Cardio protect, NR3A LBD binder) | SENP1 conf inactive | SENP1 kin conf 36.5
Cc1ccc(NC(=O)c2ccc(NCCc3ccccc3)c([N+](=O)[O-])c2)cc1F	none
O=C(NCC1CCCO1)C(=O)N/N=C/c1cccc(Cl)c1 (centres undefined)	none
COC(=O)C1=CN(c2ccc(OC)cc2OC)C(N)=C(C#N)C1c1ccccc1F (centres undefined)	none (no result: FAS TE block, Arr AP2 block, hiPSC survival, Cardio protect, NR3A LBD binder)
CCCCCCN1C[C@@H](O)[C@H](n2cc(-c3ccc(F)cc3)nn2)C[C@@H]1c1ccccc1	none (no result: Arr AP2 block, NR3A LBD binder)
O=C(NCc1ccc2c(c1)OCO2)C1CC(c2ccc(Cl)cc2)=NO1 (centres undefined)	none
CCc1nc2c(OCc3ccc4c(c3)OCO4)cccn2c1N(C=O)Cc1ccc(OC)cc1	none (no result: Arr AP2 block, NR3A LBD binder)
Cc1ccc(CNC(=O)CC(C)S(=O)(=O)c2ccc3c(c2)NC(=O)CS3)o1 (centres undefined)	SENP1 FRET inh 36.4 | SENP1 conf inactive | SENP1 kin conf 23.7
COCCNC(=O)c1cccc2c1C(=O)c1ccc(N3CCOCC3)cc1S2(=O)=O	SENP1 FRET inh 73.0 | SENP1 conf 58.4 | SENP1 kin conf 40.0
NC(=O)CCCn1c(C(=O)c2cc(Cl)c(N)c(Cl)c2)c2ccc([N+](=O)[O-])cc2[n+]1[O-]	SENP1 FRET inh 29.8 | SENP1 conf inactive | SENP1 kin conf inactive
N#C/C(C(N)=O)=C1/SC(Cc2ccc(F)cc2)C(=O)N1c1ccccc1 (centres undefined)	SENP1 FRET inh 70.2 | SENP1 conf inactive | SENP1 kin conf inactive
COc1ccc(/C=C2\SC(=S)N(CCC(=O)NC3=NCCS3)C2=O)cc1OC	SENP1 FRET inh 53.0 | SENP1 conf inactive | SENP1 kin conf inactive
CCn1c(=O)c(C(=O)Nc2ccccc2F)c(O)c2ccccc21	none
O=S(=O)(Nc1ccc(Nc2ccccc2)cc1)c1ccc(F)cc1	none
COCc1nnc(NC(=O)c2ccc(OC)cc2OC)s1	SENP1 FRET inh 48.1 | SENP1 conf inactive | SENP1 kin conf inactive
CN(C)c1ccc(/C=N/NC(=O)c2cccc(C(=O)N/N=C/c3ccc(N(C)C)cc3)n2)cc1	SENP1 FRET inh 37.6 | SENP1 conf inactive | SENP1 kin conf inactive
CC1(C(=O)NS(C)(=O)=O)CCN1C(=O)C/C=C/c1ccccc1 (centres undefined)	none (no result: Arr AP2 block, NR3A LBD binder)
COc1ccc2nc(-c3ccccc3)cc(C(=O)OCC(=O)N3CCCCC3)c2c1	none
O=C(NCc1cn(-c2ccccc2)nc1-c1ccccc1)c1cc([N+](=O)[O-])cc([N+](=O)[O-])c1	none
O=C(O)c1csc(-c2cccs2)n1	none
COc1ccc(CC(=O)N(Cc2ccccc2)c2cccc(C)c2)cc1OC	none
Cc1ccc(NC(=O)C2c3ccccc3-c3ccccc32)cc1	none (no result: Arr AP2 block, NR3A LBD binder)
O=C(N/N=C(\CC(=O)c1cccs1)C(F)(F)F)c1ccncc1	SENP1 FRET inh 40 | SENP1 conf 50 | SENP1 kin conf 38
CCCN(CCC)C(=O)Cn1c(=O)c2ccccc2n2c(=S)sc(-c3ccccc3C)c12	none
C/C(=N\NC(=O)c1ccc(C)cc1C)c1ccc2c(c1)Nc1ccccc1S2	SENP1 FRET inh 61.1, NR3A LBD binder 11.6 | SENP1 conf inactive | SENP1 kin conf inactive
O=C(NCC(F)(F)F)c1[nH]c(C(F)(F)F)nc1-c1ccccc1	none (no result: Arr AP2 block, NR3A LBD binder)
COc1cc(/C=C2/SC(=S)N(C)C2=O)ccc1OC(=O)c1ccco1	SENP1 FRET inh 33.9 | SENP1 conf inactive | SENP1 kin conf inactive
C[C@H](c1ccccc1)N1C[C@@H](COCc2ccccc2)Oc2cc(N3CC[C@@H](N(C)C)C3)ccc2S1(=O)=O	none (no result: Arr AP2 block, Cardio protect, NR3A LBD binder)
CCOc1ccc(N/C=C/C(=O)c2ccc(OC)cc2)cc1	none
CC1=C(C(=O)N(C(C)C)C(C)C)CC(CC(=O)NC2CC2)C(=O)N1CCCN1CCCC1=O (centres undefined)	none (no result: Arr AP2 block, NR3A LBD binder)
Cn1c(=O)n(C)c2cc(CNC(=O)[C@H]3O[C@@H](n4ccc(=O)[nH]c4=O)[C@H](O)[C@@H]3O)ccc21	none (no result: Arr AP2 block, NR3A LBD binder)
CCNC(=O)COC(=O)c1ccc(-c2nc3ccccc3s2)s1	none
Cc1ccccc1Nc1nc(=O)c2cc([N+](=O)[O-])ccc2s1	none
CCN(CC)CCNc1cccc2sc3ccccc3c(=O)c12	SENP1 FRET inh 32 (no result: Arr AP2 block, NR3A LBD binder) | SENP1 conf 38 | SENP1 kin conf inactive
CCOC(=O)C1=C(COC(=O)c2ccc3ccccc3c2O)NC(=O)NC1C (centres undefined)	SENP1 FRET inh 38 | SENP1 conf inactive | SENP1 kin conf inactive
COc1ccc(NC(=O)c2cc(C3CCCCN3C(=O)c3ccc4c(c3)CCO4)on2)c(C)c1 (centres undefined)	none (no result: Arr AP2 block, NR3A LBD binder)
CCOc1cccc(/C=C2\NC(=S)N(c3ccccc3)C2=O)c1O	SENP1 FRET inh 47.6 | SENP1 conf 44.8 | SENP1 kin conf inactive
O=C(Cn1c(O)c(/C=C2\C=Nc3ccccc32)sc1=O)Nc1ccc2c(c1)OCO2	SENP1 FRET inh 46.1, NR3A LBD binder 10.7 | SENP1 conf inactive | SENP1 kin conf inactive
COc1cc(/C=C/c2ccc3c([N+](=O)[O-])cccc3n2)ccc1OCC(=O)O	SENP1 FRET inh 54 | SENP1 conf inactive | SENP1 kin conf inactive
Cn1c(=O)c2c(nc(OC3CCCC3)n2C)n(C)c1=O	none
CC(=O)Oc1ccc(/C=C/c2nc3ccccc3c(=O)o2)cc1	SENP1 FRET inh 52.0 | SENP1 conf inactive | SENP1 kin conf inactive
Cc1cccc(C)c1NC(=O)C1C(c2ccccc2)=Nc2ccccc2N1C(=O)c1cnccn1 (centres undefined)	SENP1 FRET inh 36.9 (no result: FAS TE block, Arr AP2 block, hiPSC survival, Cardio protect, NR3A LBD binder) | SENP1 conf inactive | SENP1 kin conf inactive
CC(=O)Oc1ccc(/C=C2/SC(=S)N(Cc3ccccc3)C2=O)cc1	SENP1 FRET inh 74.2 | SENP1 conf inactive | SENP1 kin conf inactive
CCSC1=N/C(=C\c2ccc3c(c2)OCO3)C(=O)S1	none
COC(=O)c1cccc(Cn2c(Cl)c(/C=N/NC(=O)c3ccccc3Cl)sc2=O)c1	none
O=[N+]([O-])c1nn(-c2ccc3c(c2)OCCO3)n(O)c1=NCc1ccc(F)cc1Cl	SENP1 FRET inh 62.4 | SENP1 conf inactive | SENP1 kin conf inactive
O=C(NNc1nc2c(F)cccc2s1)c1cc(=O)c2ccccc2o1	SENP1 FRET inh 33 | SENP1 conf 66 | SENP1 kin conf 57
